# Test results: article PMC6045484 (ACS Omega, 2018)
# Experiments:
# [1] = tested on: CQ-sensitive (CQS) and CQ-resistant (CQR) strains; conditions: strain not stated ref 11; cited from earlier work
# [2] = tested on: multidrug-resistant P. yoelii nigeriensis; assay: blood-schizontocidal activity against P. yoelii nigeriensis infection in mice; format: in vivo, Plasmodium yoelii nigeriensis; conditions: Swiss mice
# Procedure, shortened: (§1)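 Swiss mice of either sex (about 15–20 g, same age), six per group, inoculated intraperitoneally on day 0 with 1 × 10^7 infected erythrocytes from a donor mouse. Oral test compound at 100, 50, 25 or 10 mg/kg, CQ diphosphate (10 mg/kg/day × 4) or vehicle started 4 h later, on D0 to D+3. Giemsa tail-blood smears on D+4 and D+7. Curative: parasites eliminated, no relapse, all mice surviving to D+60.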
# P. falciparum (D6) = assay: in vitro antimalarial activity, plasmodial LDH; format: cell-based, Plasmodium falciparum; conditions: for IC50: Plasmodium falciparum, D6, 72 h, read-out: P. falciparum (D6) IC50
# [3] = tested on: P. berghei (sensitive strain); assay: blood-schizontocidal activity against P. berghei infection in mice; format: in vivo, Plasmodium berghei; conditions: Swiss mice
# Procedure, shortened: as §1
# P. falciparum (W2) = assay: in vitro antimalarial activity, plasmodial LDH; format: cell-based, Plasmodium falciparum; conditions: for IC50: Plasmodium falciparum, W2, 72 h, read-out: P. falciparum (W2) IC50, CQ-resistant W2 strain, 72 h
# Procedure, shortened: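 P. falciparum-infected erythrocytes (2% parasitemia, 2% hematocrit) in RPMI 1640 with 10% human serum and 60 μg/mL amikacin. Exposed to test compound dilutions for 72 h at 37 °C under 90% N2/5% O2/5% CO2. LDH measured with Malstat reagent (30 min, room temperature), then NBT/PES for 1 h in the dark, stopped with 5% acetic acid, read at 650 nm. IC50 from dose-response curves.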
# C. neoformans ATCC90113 = assay: in vitro antifungal activity; format: cell-based, Cryptococcus neoformans
# Procedure, shortened: (§2)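 Modified NCCLS broth method in Sabouraud dextrose. Inoculum set by OD630 to 1.5 × 10^3 CFU/mL. Test compound serially diluted in 20% DMSO/saline, duplicate wells, up to 20 μg/mL. Incubated 70–74 h at 35 °C; 530 nm read before and after. IC50 is 50% growth inhibition; MIC is no detectable growth. MFC from clear wells subcultured on agar. Amphotericin B control.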
# A. fumigatus ATCC 90906 = assay: in vitro antifungal activity; format: cell-based, Aspergillus fumigatus
# Procedure, shortened: as §2
# [4] = tested on: L. donovani promastigotes; assay: in vitro antileishmanial activity, alamarBlue assay; format: cell-based, Leishmania donovani; conditions: 48 h
# C. glabrata ATCC90030 = assay: in vitro antifungal activity; format: cell-based, Candida glabrata
# Procedure, shortened: as §2
# SA (ATCC29213) = assay: in vitro antibacterial activity; format: cell-based; conditions: Staphylococcus aureus
# Procedure, shortened: (§3)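 Test compound serially diluted in 20% DMSO/saline and plated in duplicate, up to 20 μg/mL. Inoculum in cation-adjusted Mueller–Hinton broth, pH 7.3, set by OD630 to 5 × 10^5 CFU/mL. Incubated 16–20 h at 35 °C; 530 nm read before and after. IC50 is 50% growth inhibition; MIC is no detectable growth. MBC from clear wells subcultured on agar. Ciprofloxacin control.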
# C. albicans ATCC90028 = assay: in vitro antifungal activity; format: cell-based, Candida albicans
# Procedure, shortened: as §2
# MRSA (ATCC33591) = assay: in vitro antibacterial activity; format: cell-based, methicillin-resistant Staphylococcus aureus
# Procedure, shortened: as §3
# [5] = tested on: M. intracellulare (ATCC23068); assay: in vitro antibacterial activity, modified alamarBlue procedure; format: cell-based, Mycobacterium intracellulare
# Procedure, shortened: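 Modified alamarBlue microplate method. Test compound serially diluted in 20% DMSO/saline, duplicate wells, up to 20 μg/mL. Inoculum 2.0 × 10^6 CFU/mL in Middlebrook 7H9 with OADC, pH 7.3, containing 5% alamarBlue. Incubated 70–74 h at 37 °C, 10% CO2; fluorescence 544ex/590em read before and after. MIC: no blue-to-pink change. MBC by subculturing blue wells on agar. Ciprofloxacin control.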
# [6] = tested on: SK-MEL, KB, BT-549, SK-OV-3, VERO and LLC-PK1 cells; assay: cytotoxicity, neutral red uptake assay; format: cell-based, mammalian; conditions: highest test concentration 4760 ng/mL
# Procedure, shortened: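 Cells seeded at 25 000/well and allowed 24 h to reach confluence. Test compound was then added and incubated 48 h. Viable cells were counted by a modified neutral red uptake method. The panel was four human cancer lines and two noncancerous mammalian kidney lines. Doxorubicin served as positive control and DMSO as negative control.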
# C. krusei ATCC6258 = assay: in vitro antifungal activity; format: cell-based, Candida krusei
# Procedure, shortened: as §2
# [7] = highest test concentration 20 μg/mL
# [8] = methicillin-resistant S. aureus, highest test concentration 20 μg/mL
smiles,measurement,setting,value
COc1cc(NC(C)CCCN)c2nc(C(C)(C)C)ccc2c1 (stereo not shown) [2-tert-butylprimaquine],in vitro antimalarial activity IC50,[1],0.039 µg/mL
"CCN(CC)CCCC(C)Nc1ccnc2cc(Cl)ccc12 (stereo not shown) [CQ, chloroquine, reference compound]",P. yoelii nigeriensis blood-schizontocidal activity (mice cured/treated),"[2]; 25 mg/kg/day × 4, oral",inactive (0/6)
same,P. yoelii nigeriensis blood-schizontocidal activity (mice cured/treated),"[2]; 50 mg/kg/day × 4, oral",inactive (0/6)
same,P. yoelii nigeriensis blood-schizontocidal activity (mice cured/treated),"[2]; 100 mg/kg/day × 4, oral",inactive (0/6)
same,IC50,P. falciparum (D6),0.015 µg/mL
same,in vitro antimalarial activity IC50,[1],0.113 µg/mL
same,P. berghei blood-schizontocidal activity (mice cured/treated),"[3]; 10 mg/kg/day × 4, oral",active (2/6)
same,P. berghei blood-schizontocidal activity (mice cured/treated),"[3]; 25 mg/kg/day × 4, oral",curative (6/6)
same,P. berghei blood-schizontocidal activity (mice cured/treated),"[3]; 50 mg/kg/day × 4, oral",curative (6/6)
same,P. berghei blood-schizontocidal activity (mice cured/treated),"[3]; 100 mg/kg/day × 4, oral",curative (6/6)
same,IC50,P. falciparum (W2),0.14 µg/mL
"CCCCCCCOc1c(OC)cc(NC(C)CCCN)c2nc(C(C)(C)C)ccc12 (stereo not shown) [compound 48, N^4-(2-tert-Butyl-5-(heptyloxy)-6-methoxyquinolin-8-yl)pentane-1,4-diamine]",IC50,"C. neoformans ATCC90113; Cryptococcus neoformans, ATCC90113, read-out: C. neoformans IC50",2.07 µg/mL
same,MFC,"C. neoformans ATCC90113; Cryptococcus neoformans, ATCC90113, read-out: C. neoformans MFC",2.5 µg/mL
same,MIC,"C. neoformans ATCC90113; Cryptococcus neoformans, ATCC90113, read-out: C. neoformans MIC",2.5 µg/mL
same,IC50,"A. fumigatus ATCC 90906; Aspergillus fumigatus, ATCC90906, read-out: A. fumigatus IC50",6 µg/mL
same,MFC,"A. fumigatus ATCC 90906; Aspergillus fumigatus, ATCC90906, read-out: A. fumigatus MFC",> 20 µg/mL
same,MIC,"A. fumigatus ATCC 90906; Aspergillus fumigatus, ATCC90906, read-out: A. fumigatus MIC",> 20 µg/mL
same,P. yoelii nigeriensis blood-schizontocidal activity (mice cured/treated),"[2]; 25 mg/kg/day × 4, oral",inactive (0/6)
same,P. yoelii nigeriensis blood-schizontocidal activity (mice cured/treated),"[2]; 50 mg/kg/day × 4, oral",active (3/6)
same,P. yoelii nigeriensis blood-schizontocidal activity (mice cured/treated),"[2]; 100 mg/kg/day × 4, oral",active (4/6)
same,IC50,"[4]; Leishmania donovani, read-out: L. donovani IC50, promastigotes, 48 h",5 µg/mL
same,IC90,"[4]; Leishmania donovani, read-out: L. donovani IC90, promastigotes, 48 h",> 40 µg/mL
same,C. glabrata MFC,C. glabrata ATCC90030,5.00 µg/mL
same,C. glabrata MIC,C. glabrata ATCC90030,5.00 µg/mL
same,IC50,P. falciparum (D6),0.05 µg/mL
same,IC50,"SA (ATCC29213); ATCC29213, read-out: IC50 (concentration that affords 50% growth inhibition), SA",2.77 µg/mL
same,MBC,"SA (ATCC29213); ATCC29213, read-out: MBC (minimum bactericidal concentration), SA",20 µg/mL
same,MIC,"SA (ATCC29213); ATCC29213, read-out: MIC, SA",5 µg/mL
same,C. albicans MFC,C. albicans ATCC90028,10.00 µg/mL
same,C. albicans MIC,C. albicans ATCC90028,10.00 µg/mL
same,IC50,"C. albicans ATCC90028; Candida albicans, ATCC90028, read-out: C. albicans IC50",4.93 µg/mL
same,MIC,"C. albicans ATCC90028; Candida albicans, ATCC90028, read-out: C. albicans MIC",10 µg/mL
same,MIC,"MRSA (ATCC33591); Staphylococcus aureus, ATCC33591|MRSA, read-out: MIC, MRSA",5 µg/mL
same,IC50,"[5]; Mycobacterium intracellulare, ATCC23068, read-out: IC50 (concentration that affords 50% growth inhibition), M. intracellulare",3.72 µg/mL
same,MBC,"[5]; Mycobacterium intracellulare, ATCC23068, read-out: MBC (minimum bactericidal concentration), M. intracellulare",5 µg/mL
same,MIC,"[5]; Mycobacterium intracellulare, ATCC23068, read-out: MIC, M. intracellulare",5 µg/mL
same,P. berghei blood-schizontocidal activity (mice cured/treated),"[3]; 10 mg/kg/day × 4, oral",active (4/6)
same,P. berghei blood-schizontocidal activity (mice cured/treated),"[3]; 25 mg/kg/day × 4, oral",curative (6/6)
same,P. berghei blood-schizontocidal activity (mice cured/treated),"[3]; 50 mg/kg/day × 4, oral",curative (6/6)
same,P. berghei blood-schizontocidal activity (mice cured/treated),"[3]; 100 mg/kg/day × 4, oral",curative (6/6)
same,IC50,P. falciparum (W2),0.037 µg/mL
same,cytotoxicity CTX,[6],"NC (NC, not cytotoxic up to 4760 ng/mL (4.76 μg/mL))"
same,C. krusei MFC,C. krusei ATCC6258,5.00 µg/mL
same,C. krusei MIC,C. krusei ATCC6258,5.00 µg/mL
"CCCCCCCCOc1c(OC)cc(NC(C)CCCNC(=O)C(N)CCCN)c2nc(C(C)(C)C)ccc12 (stereo not shown) [compound 118, 2,5-Diamino-N-(4-(2-tert-butyl-6-methoxy-5-(octyloxy)quinolin-8-lamino)pentyl)-pentanamide]",C. neoformans IC50,C. neoformans ATCC90113,4.93 µg/mL
same,C. neoformans MFC,C. neoformans ATCC90113,>20 µg/mL
same,C. neoformans MIC,C. neoformans ATCC90113,>20 µg/mL
same,A. fumigatus IC50,A. fumigatus ATCC 90906,"NA (NA, no activity at the highest test concentration of 20 μg/mL)"
same,A. fumigatus MFC,A. fumigatus ATCC 90906,"NA (NA, no activity at the highest test concentration of 20 μg/mL)"
same,A. fumigatus MIC,A. fumigatus ATCC 90906,"NA (NA, no activity at the highest test concentration of 20 μg/mL)"
same,L. donovani IC50,[4]; promastigotes,26.61 µg/mL
same,L. donovani IC90,[4]; promastigotes,37.9 µg/mL
same,C. glabrata IC50,C. glabrata ATCC90030,8.05 µg/mL
same,C. glabrata MFC,C. glabrata ATCC90030,>20 µg/mL
same,C. glabrata MIC,C. glabrata ATCC90030,>20 µg/mL
same,P. falciparum (D6) IC50,"P. falciparum (D6); CQ-sensitive D6 strain, 72 h","NA (NA, not active)"
same,"IC50 (concentration that affords 50% growth inhibition), SA",SA (ATCC29213); [7],"NA (NA, no activity at the highest test concentration of 20 μg/mL)"
same,"MBC (minimum bactericidal concentration), SA",SA (ATCC29213); [7],"NA (NA, no activity at the highest test concentration of 20 μg/mL)"
same,"MIC, SA",SA (ATCC29213); [7],"NA (NA, no activity at the highest test concentration of 20 μg/mL)"
same,C. albicans IC50,C. albicans ATCC90028,19.95 µg/mL
same,C. albicans MFC,C. albicans ATCC90028,>20 µg/mL
same,C. albicans MIC,C. albicans ATCC90028,>20 µg/mL
same,"IC50 (concentration that affords 50% growth inhibition), MRSA",MRSA (ATCC33591); [8],"NA (NA, no activity at the highest test concentration of 20 μg/mL)"
same,"MBC (minimum bactericidal concentration), MRSA",MRSA (ATCC33591); [8],"NA (NA, no activity at the highest test concentration of 20 μg/mL)"
same,"MIC, MRSA",MRSA (ATCC33591); [8],"NA (NA, no activity at the highest test concentration of 20 μg/mL)"
same,"IC50 (concentration that affords 50% growth inhibition), M. intracellulare",[5]; [7],7.71 µg/mL
same,"MBC (minimum bactericidal concentration), M. intracellulare",[5]; [7],>20 µg/mL
same,"MIC, M. intracellulare",[5]; [7],>20 µg/mL
same,P. falciparum (W2) IC50,"P. falciparum (W2); CQ-resistant W2 strain, 72 h","NA (NA, not active)"
same,cytotoxicity CTX,[6],"NC (NC, not cytotoxic up to 4760 ng/mL (4.76 μg/mL))"
same,C. krusei IC50,C. krusei ATCC6258,15.36 µg/mL
same,C. krusei MFC,C. krusei ATCC6258,>20 µg/mL
same,C. krusei MIC,C. krusei ATCC6258,>20 µg/mL
